In brackets after ≈: the same amount, converted by molar mass. Values belong to the compound of their own block, whether it stands above or below them.
Key:
Type in all cases: functional
[1] = tested on: Haemophilus; test: In vitro inhibitory activity against Haemophilus AmpS (43)
[2] = tested on: Mus musculus; test: In Vivo evaluation for its effective dose against Haemophilus influenzae (351GR1)
How it was run: (§1)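 Male Charles River CD1 mice, 20-22 g, 10 per dose group, infected intraperitoneally with 0.5 mL diluted overnight broth culture (physiological buffer or 5% hog mucine) at 10-100 times the minimal lethal dose. Compound suspended in carboxymethylcellulose, 0.5 mL given orally immediately and 4 h postinfection. Survival followed 8-10 days; ED50 (unitary dose protecting 50% from death) by Litchfield-Wilcoxon probit method.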

[3] = tested on: Haemophilus; test: In vitro inhibitory activity against Haemophilus AmpR (37)
[4] = tested on: Mus musculus; test: In Vivo evaluation for its effective dose against Haemophilus influenzae (351RD7 AmpR beta (+)); how it was run: as §1
[5] = tested on: Mus musculus; test: In Vivo evaluation for its effective dose against Haemophilus influenzae (351TO19 AmpR beta (-)); how it was run: as §1
[6] = tested on: Enterococcus; test: In vitro inhibitory activity against enterococci EryRi (19)
[7] = In vitro inhibitory activity against Pneumococci PenR (65)
[8] = tested on: Mus musculus; test: In Vivo evaluation for its effective dose against Staphylococcus aureus (011GO25 EryRi.; how it was run: as §1
[9] = tested on: Enterococcus; test: In vitro inhibitory activity against enterococci EryRc (13)
[10] = tested on: Staphylococcus sp.; test: In vitro inhibitory activity against Staphylococci Staphylococci EryRc (23)
[11] = tested on: Mus musculus; test: In Vivo evaluation for its effective dose against Streptococcus pneumoniae (030SJ6 EryRc); how it was run: as §1
[12] = tested on: Streptococcus sp.; test: In vitro inhibitory activity against Streptococci EryR (27)
[13] = tested on: Staphylococcus sp.; test: In vitro inhibitory activity against Staphylococci EryRi (65)
[14] = tested on: Mus musculus; test: In Vivo evaluation for its effective dose against Streptococcus pneumoniae (030Cr29 EryRc); how it was run: as §1
[15] = tested on: Mus musculus; test: In Vivo evaluation for its effective dose against Streptococcus pneumoniae (030SJ1 EryRc); how it was run: as §1
[16] = In vitro inhibitory activity against Pneumococci EryRc (34)
[17] = tested on: Mus musculus; test: In Vivo evaluation for its effective dose against Streptococcus pneumoniae (030MV2 EryRc); how it was run: as §1
[18] = tested on: Streptococcus sp.; test: In vitro inhibitory activity against Streptococci EryRi (98)
[19] = tested on: Mus musculus; test: In Vivo evaluation for its effective dose against Streptococcus pneumoniae (030RO1 EryRi); how it was run: as §1
[20] = tested on: Staphylococcus aureus; test: In vitro inhibitory activity against Staphylococcus aureus (011UC4)
How it was run: (§2)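 Two-fold agar dilution on Mueller-Hinton agar (pH 7.4). Inoculum from overnight plate cultures suspended in Mueller-Hinton broth, adjusted to 10^9 CFU/mL, diluted 1:200 and spotted by multipoint inoculator at about 10^4 CFU/spot. Plates incubated 37 °C for 20 h. MIC taken as lowest concentration with no visible growth.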

[21] = tested on: Haemophilus influenzae; test: In vitro inhibitory activity against Haemophilus influenzae (351CB12); how it was run: as §2
[22] = tested on: Streptococcus pneumoniae; test: In vitro inhibitory activity against Streptococcus pneumoniae (EryRc 030SJ1); how it was run: as §2
[23] = tested on: Staphylococcus aureus; test: In vitro inhibitory activity against Staphylococcus aureus (EryRi 011GO25i); how it was run: as §2
[24] = tested on: Streptococcus pneumoniae; test: In vitro inhibitory activity against Streptococcus pneumoniae (032UC1); how it was run: as §2
[25] = tested on: Staphylococcus aureus; test: In vitro inhibitory activity against Staphylococcus aureus (EryRc 011CB20); how it was run: as §2
[26] = tested on: Streptococcus pneumoniae; test: In vitro inhibitory activity against Streptococcus pneumoniae (EryRi 030SJ5i); how it was run: as §2
[27] = tested on: Escherichia coli; test: In vitro inhibitory activity against Escherichia coli (250 UC5); how it was run: as §2
[28] = tested on: Staphylococcus epidermidis; test: In vitro inhibitory activity against Staphylococcus epidermidis (EryRi 012GO11i); how it was run: as §2
[29] = tested on: Haemophilus influenzae; test: In vitro inhibitory activity against Haemophilus influenzae (351HT3); how it was run: as §2
[30] = tested on: Streptococcus pyogenes; test: In vitro inhibitory activity against Streptococcus pyogenes (02A1UC1); how it was run: as §2
[31] = tested on: Mus musculus; test: In Vivo evaluation for its effective dose against Streptococcus pneumoniae (032UC1); how it was run: as §1
[32] = tested on: Staphylococcus sp.; test: In vitro inhibitory activity against Staphylococci EryRc (23)
[33] = tested on: Mus musculus; test: In Vivo evaluation for its effective dose against Streptococcus pyogenes (02A1UC1); how it was run: as §1
[34] = tested on: Mus musculus; test: In Vivo evaluation for its effective dose against Staphylococcus aureus (011UC4).; how it was run: as §1

SMILES: CC1(C)S[C@@H]2[C@H](NC(=O)[C@H](N)c3ccccc3)C(=O)N2[C@H]1C(=O)O [AMPICILLIN]
MIC50 [1]: 0.3 µg/mL (≈ 0.859 µM)
MIC90 [1]: 0.6 µg/mL (≈ 1.72 µM)
ED50 [2]: 5.5 mg/kg
MIC50 [3]: 1.2 µg/mL (≈ 3.43 µM)
MIC90 [3]: 1 µg/mL (≈ 2.86 µM)
ED50 [4]: > 600 mg/kg
ED50 [5]: 39 mg/kg

SMILES: CO[C@@H]1[C@@H](OC2OC(C)C(OC3CC(C)(O)C(OC(=O)CC(C)C)C(C)O3)C(N(C)C)C2O)[C@@H](CC=O)C[C@@H](C)[C@@H](O)/C=C/C=C/C[C@@H](C)OC(=O)C[C@H]1OC(C)=O (some centres undefined)
MIC50 [6]: 1.2 µg/mL (≈ 1.45 µM)
MIC90 [6]: 1.2 µg/mL (≈ 1.45 µM)
MIC50 [7]: 0.3 µg/mL (≈ 0.362 µM)
MIC90 [7]: 40 µg/mL (≈ 48.3 µM)
ED50 [8]: > 100 mg/kg
MIC50 [1]: 5 µg/mL (≈ 6.04 µM)
MIC90 [1]: 20 µg/mL (≈ 24.2 µM)
MIC50 [9]: 40 µg/mL (≈ 48.3 µM)
MIC90 [9]: 40 µg/mL (≈ 48.3 µM)
MIC50 [10]: 40 µg/mL (≈ 48.3 µM)
MIC90 [10]: 40 µg/mL (≈ 48.3 µM)
ED50 [11]: > 100 mg/kg
MIC50 [3]: 5 µg/mL (≈ 6.04 µM)
MIC90 [3]: 20 µg/mL (≈ 24.2 µM)
MIC50 [12]: 5 µg/mL (≈ 6.04 µM)
MIC90 [12]: 40 µg/mL (≈ 48.3 µM)
MIC50 [13]: 1.2 µg/mL (≈ 1.45 µM)
MIC90 [13]: 2.5 µg/mL (≈ 3.02 µM)
ED50 [14]: > 100 mg/kg
ED50 [15]: > 100 mg/kg
MIC50 [16]: 20 µg/mL (≈ 24.2 µM)
MIC90 [16]: 40 µg/mL (≈ 48.3 µM)
ED50 [17]: > 100 mg/kg
MIC50 [18]: 5 µg/mL (≈ 6.04 µM)
MIC90 [18]: 40 µg/mL (≈ 48.3 µM)
ED50 [19]: > 100 mg/kg

SMILES: CC[C@H]1OC(=O)[C@H](C)C(=O)[C@H](C)[C@@H](O[C@@H]2O[C@H](C)C[C@H](N(C)C)[C@H]2O)[C@](C)(OC)C[C@@H](C)C(=O)[C@@H](C)[C@H]2N(N)C(=O)O[C@]12C
MIC [20]: 40 µg/mL (≈ 63.7 µM)
MIC [21]: 40 µg/mL (≈ 63.7 µM)
MIC [22]: 40 µg/mL (≈ 63.7 µM)
MIC [23]: 40 µg/mL (≈ 63.7 µM)
MIC [24]: 5 µg/mL (≈ 7.96 µM)
MIC [25]: 40 µg/mL (≈ 63.7 µM)
MIC [26]: 40 µg/mL (≈ 63.7 µM)
MIC [27]: 40 µg/mL (≈ 63.7 µM)
MIC [28]: 40 µg/mL (≈ 63.7 µM)
MIC [29]: 40 µg/mL (≈ 63.7 µM)
MIC [30]: 2.5 µg/mL (≈ 3.98 µM)

SMILES: CC[C@H]1OC(=O)[C@H](C)C(=O)[C@H](C)[C@@H](O[C@@H]2O[C@H](C)C[C@H](N(C)C)[C@H]2O)[C@](C)(OC)C[C@@H](C)C(=O)[C@H](C)[C@H]2N(N)C(=O)O[C@]12C
MIC [20]: 1.2 µg/mL (≈ 1.91 µM)
MIC [21]: 10 µg/mL (≈ 15.9 µM)
MIC [22]: 40 µg/mL (≈ 63.7 µM)
MIC [23]: 1.2 µg/mL (≈ 1.91 µM)
MIC [24]: 0.08 µg/mL (≈ 0.127 µM)
MIC [25]: 40 µg/mL (≈ 63.7 µM)
MIC [26]: 40 µg/mL (≈ 63.7 µM)
MIC [27]: 40 µg/mL (≈ 63.7 µM)
MIC [28]: 1.2 µg/mL (≈ 1.91 µM)
MIC [29]: 10 µg/mL (≈ 15.9 µM)
MIC [30]: 0.15 µg/mL (≈ 0.239 µM)

Further lines, with some results ahead:

MIC [20]: 0.3 µg/mL (≈ 0.408 µM)
MIC [21]: 40 µg/mL (≈ 54.4 µM)
MIC [22]: 5 µg/mL (≈ 6.8 µM)
MIC [23]: 0.6 µg/mL (≈ 0.816 µM)
MIC [24]: 0.04 µg/mL (≈ 0.0544 µM)
MIC [25]: 10 µg/mL (≈ 13.6 µM)
MIC [26]: 5 µg/mL (≈ 6.8 µM)
MIC [27]: 40 µg/mL (≈ 54.4 µM)
MIC [28]: 0.6 µg/mL (≈ 0.816 µM)
MIC [29]: 40 µg/mL (≈ 54.4 µM)
MIC [30]: 0.3 µg/mL (≈ 0.408 µM)
SMILES: CC[C@H]1OC(=O)[C@H](C)C(=O)[C@H](C)[C@@H](O[C@@H]2O[C@H](C)C[C@H](N(C)C)[C@H]2O)[C@](C)(OC)C[C@@H](C)/C(=N\OCc2c(C)cc(C)cc2C)[C@H](C)[C@@H](O)[C@]1(C)O

MIC50 [6]: 2.5 µg/mL (≈ 3.41 µM)
MIC90 [6]: 10 µg/mL (≈ 13.6 µM)
MIC [20]: 0.3 µg/mL (≈ 0.409 µM)
MIC50 [7]: 0.6 µg/mL (≈ 0.818 µM)
MIC90 [7]: 40 µg/mL (≈ 54.5 µM)
MIC50 [1]: 1.2 µg/mL (≈ 1.64 µM)
MIC90 [1]: 5 µg/mL (≈ 6.81 µM)
MIC50 [9]: 40 µg/mL (≈ 54.5 µM)
MIC90 [9]: 40 µg/mL (≈ 54.5 µM)
MIC [21]: 2.5 µg/mL (≈ 3.41 µM)
MIC [22]: 40 µg/mL (≈ 54.5 µM)
MIC50 [3]: 1.2 µg/mL (≈ 1.64 µM)
MIC90 [3]: 10 µg/mL (≈ 13.6 µM)
MIC [23]: 40 µg/mL (≈ 54.5 µM)
MIC50 [32]: 40 µg/mL (≈ 54.5 µM)
MIC90 [32]: 40 µg/mL (≈ 54.5 µM)
MIC50 [12]: 5 µg/mL (≈ 6.81 µM)
MIC90 [12]: 40 µg/mL (≈ 54.5 µM)
MIC50 [13]: 40 µg/mL (≈ 54.5 µM)
MIC90 [13]: 40 µg/mL (≈ 54.5 µM)
MIC [24]: 0.08 µg/mL (≈ 0.109 µM)
MIC50 [16]: 40 µg/mL (≈ 54.5 µM)
MIC90 [16]: 40 µg/mL (≈ 54.5 µM)
MIC50 [18]: 20 µg/mL (≈ 27.3 µM)
MIC90 [18]: 40 µg/mL (≈ 54.5 µM)
MIC [25]: 40 µg/mL (≈ 54.5 µM)
MIC [26]: 40 µg/mL (≈ 54.5 µM)
MIC [27]: 40 µg/mL (≈ 54.5 µM)
MIC [28]: 40 µg/mL (≈ 54.5 µM)
MIC [29]: 2.5 µg/mL (≈ 3.41 µM)
MIC [30]: 0.08 µg/mL (≈ 0.109 µM)
SMILES: CC[C@H]1OC(=O)[C@H](C)[C@@H](O[C@H]2C[C@@](C)(OC)[C@@H](O)[C@H](C)O2)[C@H](C)[C@@H](O[C@@H]2O[C@H](C)C[C@H](N(C)C)[C@H]2O)[C@](C)(O)C[C@@H](C)C(=O)[C@H](C)[C@@H](O)[C@]1(C)O [ERYTHROMYCIN]
ED50 [31]: 18.3 mg/kg
ED50 [8]: > 100 mg/kg
ED50 [2]: 346 mg/kg
ED50 [11]: > 100 mg/kg
ED50 [4]: 326 mg/kg
ED50 [33]: 300 mg/kg
ED50 [34]: 57 mg/kg
ED50 [14]: > 100 mg/kg
ED50 [15]: > 100 mg/kg
ED50 [5]: 442 mg/kg
ED50 [17]: > 100 mg/kg
ED50 [19]: > 100 mg/kg
